# Measurements from ChEMBL document CHEMBL1144747, “(Phenylpiperazinyl-butyl)oxindoles as selective 5-HT7 receptor antagonists” (J Med Chem, 2008).
# Assays:
# Rattus norvegicus = assay: Anxiolytic activity in ip dosed Wistar rat assessed as number of punished licks for 5 mins by conflict drinking test; format: functional; details: read-out: MED
# Procedure, shortened: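 Modified Vogel test in male Wistar rats, 160–180 g, water-deprived 48 h and fasted 24 h. Dosed ip 30 min before test. After a 30 s free-drinking period, 600 µA, 0.6 s shocks came through the spout every 20 licks over 5 min. Punished licks counted; minimal effective dose reported.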
# D(2) dopamine receptor = D(2) dopamine receptor (Homo sapiens, UniProt P14416); assay: Inhibition of dopamine D2 receptor
# [1] = biological target: T1, 5-hydroxytryptamine receptor 1A (Rattus norvegicus, UniProt P19327); assay: Inhibition of 5HT1A receptor in rat frontal cortex membrane; format: cell membranes
# T1 sequence (P19327 whole entry): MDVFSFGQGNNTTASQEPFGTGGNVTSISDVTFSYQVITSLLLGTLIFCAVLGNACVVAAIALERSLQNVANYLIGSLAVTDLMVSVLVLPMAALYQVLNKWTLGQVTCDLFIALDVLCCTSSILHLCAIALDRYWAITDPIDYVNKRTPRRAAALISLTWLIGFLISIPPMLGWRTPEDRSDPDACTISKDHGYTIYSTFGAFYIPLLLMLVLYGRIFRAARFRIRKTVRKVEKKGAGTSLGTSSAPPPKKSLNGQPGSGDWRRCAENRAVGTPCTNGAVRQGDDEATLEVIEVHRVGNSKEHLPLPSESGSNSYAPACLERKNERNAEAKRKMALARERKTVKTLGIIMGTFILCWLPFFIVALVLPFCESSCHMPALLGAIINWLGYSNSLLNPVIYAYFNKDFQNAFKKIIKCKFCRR
# Procedure, shortened: (§1)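 Rat tissue homogenized in 50 mM Tris-HCl pH 7.7, washed by repeated 40000g spins with a 10 min 37 °C incubation. Buffer: Tris-HCl, 6.66 mM CaCl2, 16.66 µM pargyline, 0.166% ascorbate. Labelled with 1.5 nM [3H]8-OH-DPAT, 45 min at 25 °C; nonspecific with 10 µM 5-HT. GF/B filtration, then scintillation counting; percent inhibition.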
# [2] = biological target: 5-hydroxytryptamine receptor 2A (Homo sapiens, UniProt P28223); assay: Inhibition of 5HT2A receptor
# [3] = biological target: T2, 5-hydroxytryptamine receptor 7 (Homo sapiens, UniProt P34969); assay: Displacement of [3H]LSD from human recombinant 5HT7 receptor expressed in CHO cells; format: cell-based; details: read-out: Ki
# Procedure, shortened: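 Cloned human 5-HT7 receptor from CHO cells, labelled with [3H]LSD; nonspecific binding with 25 µM clozapine. Stopped by filtration on PEI-soaked GF/C filters, then scintillation counting. Ki from two displacement curves of nine concentrations each, run in triplicate.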
# [4] = biological target: T3, 5-hydroxytryptamine receptor 1A (Rattus norvegicus) (UniProt P19327); assay: Displacement of [3H]8-OH-DPAT from 5HT1A receptor in rat frontal cortex membrane at 0.1 uM; format: cell membranes; procedure, shortened: as §1
# T3 sequence (whole entry): T1 sequence (P19327 whole entry)
# [5] = biological target: T4, 5-hydroxytryptamine receptor 2C (Homo sapiens, UniProt P28335); assay: Inhibition of 5HT2C receptor
# T4 sequence (P28335 whole entry): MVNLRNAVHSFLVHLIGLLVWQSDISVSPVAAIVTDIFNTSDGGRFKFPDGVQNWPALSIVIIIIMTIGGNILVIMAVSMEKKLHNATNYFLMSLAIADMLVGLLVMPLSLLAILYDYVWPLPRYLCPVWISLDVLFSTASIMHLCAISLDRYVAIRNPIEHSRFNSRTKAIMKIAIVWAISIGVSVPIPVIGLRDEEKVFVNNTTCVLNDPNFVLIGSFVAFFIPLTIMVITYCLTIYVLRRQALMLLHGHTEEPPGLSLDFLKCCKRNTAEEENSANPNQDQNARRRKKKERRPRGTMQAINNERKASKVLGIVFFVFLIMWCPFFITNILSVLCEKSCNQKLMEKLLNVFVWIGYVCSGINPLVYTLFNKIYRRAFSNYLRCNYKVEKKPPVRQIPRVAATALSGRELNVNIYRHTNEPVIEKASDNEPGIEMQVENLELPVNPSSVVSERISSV
# [6] = biological target: T3, 5-hydroxytryptamine receptor 1A (Rattus norvegicus); assay: Displacement of [3H]8-OH-DPAT from 5HT1A receptor in rat frontal cortex membrane at 10 nM; format: cell membranes; procedure, shortened: as §1
# D(1A) dopamine receptor = D(1A) dopamine receptor (Homo sapiens, UniProt P21728); assay: Inhibition of dopamine D1 receptor
# [7] = biological target: 5-hydroxytryptamine receptor 6 (Homo sapiens, UniProt P50406); assay: Inhibition of 5HT6 receptor
# Mus musculus = assay: Anxiolytic activity in ip dosed NMRI mouse assessed as behavioral activity for 5 mins by light dark assay; format: functional; details: read-out: MED
# Procedure, shortened: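 Male NMRI mice, 25–33 g, kept in a dark room and dosed ip 30 min before test, then placed in the centre of the lit area. Over 5 min, time in each area, transitions, and horizontal and vertical activity were recorded. Minimal effective dose by one-way ANOVA with Duncan's test.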
# [8] = biological target: T5, Alpha-1A adrenergic receptor (Homo sapiens, UniProt P35348); assay: Inhibition of adrenergic alpha-1 receptor
# T5 sequence (P35348 whole entry): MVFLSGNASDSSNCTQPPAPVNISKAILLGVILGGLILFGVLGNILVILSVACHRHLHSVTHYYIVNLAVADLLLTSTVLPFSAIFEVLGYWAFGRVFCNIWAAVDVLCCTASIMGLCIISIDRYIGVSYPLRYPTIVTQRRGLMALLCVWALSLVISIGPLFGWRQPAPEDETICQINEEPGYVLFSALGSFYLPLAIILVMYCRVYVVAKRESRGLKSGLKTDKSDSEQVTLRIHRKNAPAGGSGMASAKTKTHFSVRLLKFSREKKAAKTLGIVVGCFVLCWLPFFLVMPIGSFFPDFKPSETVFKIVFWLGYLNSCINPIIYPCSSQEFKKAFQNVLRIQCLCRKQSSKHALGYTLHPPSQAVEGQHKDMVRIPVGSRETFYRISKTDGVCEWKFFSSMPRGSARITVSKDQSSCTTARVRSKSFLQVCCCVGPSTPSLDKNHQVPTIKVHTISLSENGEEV
# [9] = biological target: T2, 5-hydroxytryptamine receptor 7; assay: Antagonist activity at human 5HT7A receptor expressed in CHO cells assessed as inhibition of […]-induced cAMP elevation at 1 uM; format: functional, cell-based; design: scale not given: the % may be the effect or the level left
# Procedure, shortened: (§2)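 CHO cells stably expressing human 5-HT7A, cultured in F12:DMEM with 5% FCS, seeded 24 h ahead. Compounds from 1 mM DMSO stock (final DMSO 0.1%) preincubated 10 min, then 20 min with 10 nM 5-CT at 37 °C. Cells lysed, cAMP by EIA, normalized to BCA protein. The 5-CT-induced level is taken as 100%; six independent experiments.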
# [10] = biological target: T2, 5-hydroxytryptamine receptor 7; assay: Antagonist activity at human 5HT7A receptor expressed in CHO cells assessed as inhibition of […]-induced cAMP elevation at 10 nM administered before […] challenge; format: functional, cell-based; design: scale not given: the % may be the effect or the level left; procedure, shortened: as §2
# [11] = Oral bioavailability in rat; format: ADME, organism-based; details: in vivo
# T2 sequence (P34969 whole entry): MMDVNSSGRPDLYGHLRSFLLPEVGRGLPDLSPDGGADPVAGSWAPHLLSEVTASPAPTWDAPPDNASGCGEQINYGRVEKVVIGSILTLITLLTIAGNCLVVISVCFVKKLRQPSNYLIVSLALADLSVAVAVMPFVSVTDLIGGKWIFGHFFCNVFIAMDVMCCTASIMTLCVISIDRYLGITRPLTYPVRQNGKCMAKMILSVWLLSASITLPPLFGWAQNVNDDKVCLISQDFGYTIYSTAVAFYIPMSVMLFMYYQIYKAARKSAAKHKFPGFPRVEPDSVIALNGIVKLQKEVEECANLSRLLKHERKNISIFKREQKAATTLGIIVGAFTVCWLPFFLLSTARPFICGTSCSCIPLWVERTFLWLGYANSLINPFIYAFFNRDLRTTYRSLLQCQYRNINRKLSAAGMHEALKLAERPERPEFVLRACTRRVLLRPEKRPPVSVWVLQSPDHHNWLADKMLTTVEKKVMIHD
# Chain of 5-hydroxytryptamine receptor 6 (P50406 whole entry): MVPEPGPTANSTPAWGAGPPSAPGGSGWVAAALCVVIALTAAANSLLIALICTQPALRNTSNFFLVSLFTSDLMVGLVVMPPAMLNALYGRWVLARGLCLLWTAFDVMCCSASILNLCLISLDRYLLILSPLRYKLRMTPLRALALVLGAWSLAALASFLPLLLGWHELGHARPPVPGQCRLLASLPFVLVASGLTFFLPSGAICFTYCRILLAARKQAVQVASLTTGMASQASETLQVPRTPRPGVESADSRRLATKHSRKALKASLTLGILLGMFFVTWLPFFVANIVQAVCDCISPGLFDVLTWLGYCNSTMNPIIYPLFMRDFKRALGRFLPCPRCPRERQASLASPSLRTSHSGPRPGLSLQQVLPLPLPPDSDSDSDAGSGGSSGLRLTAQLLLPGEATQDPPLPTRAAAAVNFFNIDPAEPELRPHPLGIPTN
# Chain of D(1A) dopamine receptor (P21728 whole entry): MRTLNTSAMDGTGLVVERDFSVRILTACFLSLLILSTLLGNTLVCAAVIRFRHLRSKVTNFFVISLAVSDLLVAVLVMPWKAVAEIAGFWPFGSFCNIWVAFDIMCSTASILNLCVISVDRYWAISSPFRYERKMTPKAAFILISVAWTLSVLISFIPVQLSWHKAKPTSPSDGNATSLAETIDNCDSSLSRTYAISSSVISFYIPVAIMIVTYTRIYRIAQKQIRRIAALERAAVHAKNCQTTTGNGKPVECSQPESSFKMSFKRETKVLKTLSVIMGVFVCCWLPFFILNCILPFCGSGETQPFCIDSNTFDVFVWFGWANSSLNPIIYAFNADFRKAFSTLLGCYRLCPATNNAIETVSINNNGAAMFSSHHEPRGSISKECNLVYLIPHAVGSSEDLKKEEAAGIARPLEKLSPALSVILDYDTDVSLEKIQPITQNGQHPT
# Chain of D(2) dopamine receptor (P14416 whole entry): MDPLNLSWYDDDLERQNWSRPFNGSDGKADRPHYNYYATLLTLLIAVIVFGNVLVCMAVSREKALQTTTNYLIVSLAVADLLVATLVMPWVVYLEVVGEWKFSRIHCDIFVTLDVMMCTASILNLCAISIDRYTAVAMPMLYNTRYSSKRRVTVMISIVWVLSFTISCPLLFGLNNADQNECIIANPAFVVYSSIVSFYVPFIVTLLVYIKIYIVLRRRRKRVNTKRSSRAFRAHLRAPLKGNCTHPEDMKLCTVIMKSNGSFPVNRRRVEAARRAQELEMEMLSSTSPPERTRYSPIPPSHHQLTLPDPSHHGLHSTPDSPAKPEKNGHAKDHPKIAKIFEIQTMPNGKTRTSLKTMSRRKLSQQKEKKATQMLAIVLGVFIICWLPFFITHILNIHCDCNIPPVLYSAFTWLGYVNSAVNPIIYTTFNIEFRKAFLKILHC
# Chain of 5-hydroxytryptamine receptor 2A (P28223 whole entry): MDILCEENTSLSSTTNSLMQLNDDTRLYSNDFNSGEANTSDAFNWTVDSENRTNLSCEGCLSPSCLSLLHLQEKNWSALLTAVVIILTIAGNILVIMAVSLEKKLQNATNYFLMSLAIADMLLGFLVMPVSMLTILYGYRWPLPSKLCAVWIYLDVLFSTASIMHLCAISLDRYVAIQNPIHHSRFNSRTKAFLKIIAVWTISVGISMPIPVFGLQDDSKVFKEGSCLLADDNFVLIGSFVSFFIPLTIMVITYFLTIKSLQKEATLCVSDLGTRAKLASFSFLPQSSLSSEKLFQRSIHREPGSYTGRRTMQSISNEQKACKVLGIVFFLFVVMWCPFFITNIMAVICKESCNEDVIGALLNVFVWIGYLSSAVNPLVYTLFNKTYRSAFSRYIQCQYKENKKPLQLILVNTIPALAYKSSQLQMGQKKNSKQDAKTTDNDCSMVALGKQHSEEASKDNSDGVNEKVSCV
Ki (D(2) dopamine receptor),Ki [1],Ki [2],Ki [3],Activity [4],Ki [5],Activity [6],Ki (D(1A) dopamine receptor),Ki [7],Ki [8],Activity [9],Activity [10],Compound,minimal effective dose (Rattus norvegicus),minimal effective dose (Mus musculus),bioavailability [11]
950 nM,1610 nM,19.4 nM,0.79 nM,9%,358 nM,0%,3360 nM,187 nM,71.3 nM,> 95%,,CCC1(CCCCN2CCN(c3ccc(Cl)cc3)CC2)C(=O)Nc2cc(F)ccc21 (stereo not given),> 20 mg/kg,> 10 mg/kg,
330 nM,150 nM,55 nM,44 nM,33%,1500 nM,5%,1900 nM,1800 nM,20 nM,> 95%,40%,O=C1Nc2ccc(F)cc2C1CCCCN1CCN(c2ccccc2)CC1 (stereo not given),< 10 mg/kg,,
,,,,,,,,,,,,O=C1Nc2ccc(Cl)c3c2C1(CCCCN1CC=C(c2ccc(Cl)cc2)CC1)CCC3 (stereo not given),,,18%
960 nM,1800 nM,17.5 nM,7 nM,10%,690 nM,,2400 nM,580 nM,42 nM,> 95%,80%,O=C1Nc2ccccc2C1CCCCN1CCN(c2ccc(Cl)cc2)CC1 (stereo not given),< 2.5 mg/kg,< 1 mg/kg,
